This is an account of results in publication PMC5161541 (Nuclear medicine and biology, 2016).

As a reminder, the IC50 is the concentration at which inhibition is half-maximal. The term koff denotes the rate constant with which the complex falls apart.

Molecules are shown by their SMILES. Read-outs that look alike come from different tables or passages of the source.

Data set [1] deals with sites labeled by [125I]-E-IA-BF-PIPZE (σ1 receptors) (Mus musculus, UniProt O55242). It counts as binding.
Sequence of sites labeled by [125I]-E-IA-BF-PIPZE (σ1 receptors) (O55242 whole entry): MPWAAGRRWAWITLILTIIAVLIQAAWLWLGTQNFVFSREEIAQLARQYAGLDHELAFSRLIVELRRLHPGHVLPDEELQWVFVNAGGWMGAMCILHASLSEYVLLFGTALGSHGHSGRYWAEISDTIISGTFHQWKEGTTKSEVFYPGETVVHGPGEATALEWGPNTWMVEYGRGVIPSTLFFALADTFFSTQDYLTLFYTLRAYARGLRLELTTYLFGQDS
For data set [2], the target named is T1, σ1 receptors (Mus musculus, UniProt O55242). The settings on record: 100 μmol / kg, i.p.; cited from earlier work.
T1 sequence (O55242 whole entry): as above
In data set [3] the target is T1, σ1 receptors. The data set is described as follows: In vivo specific binding and blocking by pretreatment with σ receptor ligands. The note with it: for adverse effects or abnormal behaviors: mice.
Data set [4] has as its target T1, σ1 receptors. The data set is described as follows: Regional brain distribution with blocking pretreatments. The settings on record: 2.5 μmol / kg i.v., 60 min, nine regions. It is filed as in vivo, CD-1 mouse.
The target of data set [5] is vesicular acetylcholine transporter (VAChT). The note with it: read-out: apparent affinity for VAChT in vitro; cited from earlier work.
For data set [6], the system named is σ1 receptors. The settings on record: cited from earlier work.
The target in data set [7] is cannabinoid receptor type 2 (CB2). The note with it: cited from earlier work.
Data set [8] has as its system cerebral σ1 receptors. The note with it: over 30 h, SPECT; cited from earlier work.
In data set [9] the target is T1, σ1 receptors. Briefly: Competition binding against [3H]-PTZ in mouse brain membranes. The note with it: read-out: Sigma-1 Ki; [3H]-PTZ, mouse brain membranes; mean ± SEM, n = 4.
The target in data set [10] is T1, σ1 receptors. It counts as binding.
The target in data set [11] is T1, σ1 receptors. The data set is described as follows: "Hot" saturation binding in mouse brain membranes. Put shortly: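 "Hot" saturation: mouse brain membranes incubated with increasing radioligand concentrations until steady-state binding. Non-specific binding determined in parallel at each concentration with a competing non-radioactive ligand. Specific binding fitted by nonlinear regression to the one-site mass-action equation to give Kd and Bmax. Bound/Free expressed as (fmol/mg protein)/nM for the Scatchard plot. Single experiment.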

Data set [12] can be described thus: Lipophilicity, shake-flask n-octanol / buffer pH 7.4. It is filed as physicochemical. The procedure, abridged: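 Shake-flask method: radiolabeled test compound partitioned between equal volumes of n-octanol and aqueous buffer pH 7.4, each presaturated with the other. Vortexed, then centrifuged. Each layer sampled in duplicate or triplicate and counted. Counts normalized per g or per mL, and the concentration ratio converted to Log D7.4.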

Data set [13] is described as follows: TCA protein precipitation assay of plasma protein binding. It is filed as in vitro ADME, mouse. The note with it: for Protein Binding: mouse plasma, 37 °C, 30 min, TCA precipitation, n = 9. Put shortly:
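Radioiodinated test compound incubated in commercial mouse plasma at 37 °C for 30 min. Proteins then precipitated with cold 10% TCA / 5% HCl to measure protein-bound radioactivity.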

Data set [14] in a line: Temporal biodistribution after i.v. radioligand in CD-1 mice. It is filed as in vivo, CD-1 mouse. The procedure, abridged:
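Radioligand given i.v. to male CD-1 mice, with tissues sampled from 5 min to 24 h. Uptake expressed as %ID/g. Clearance half-lives from heart and lung obtained by monoexponential decay fitting.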

A short description of data set [15]: Radiometabolite analysis of tissue extracts and urine by HPLC. It counts as in vivo, CD-1 mouse. The note with it: for Radiometabolites Whole Brain, 60 min: mouse, in vivo. The procedure, abridged: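 Organs from i.v.-dosed mice, given more radioactivity than in pharmacokinetic studies, counted and homogenized in methanol/acetonitrile/water containing DTG (100 μM). Homogenates centrifuged, with a radioactivity balance taken for extracts and pellets. Extracts diluted with water and filtered (0.45 μm) for radio-HPLC. Urine only diluted with mobile phase and filtered.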

Data set [16] has as its target T1, σ1 receptors. The data set is described as follows: Calculated binding potential. The note with it: single trial, protein assumed 5% of brain tissue. The procedure, abridged: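 The Scatchard Y-intercept, as Bound/Free in (fmol/mg protein)/nM from the in vitro mouse brain membrane saturation experiment, was converted to tissue-concentration units assuming protein is 5% of brain tissue. This gave binding potential for a single trial.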

[17] abbreviates: 0.1 nM [125I]-E-IA-BF-PIPZE, 37 °C, 180 min, means ± SEM (n = 3 – 6).
The mark [18] stands for this setting: Cheng-Prusoff, 0.1 nM [125I]-E-IA-BF-PIPZE, means ± SEM (n = 3 – 6).
The mark [19] stands for this setting: listed as [^125I]-E-IA-BF-PIPZE.
[20] abbreviates: 15 min, defined by BD1063 5 μmol / kg i.v.

As for `CC(C)=CCN1CC[C@]2(C)c3cc(O)ccc3C[C@H]1[C@H]2C` [(+)-Pentazocine, (+)-pentazocine], in data set [1] (means ± SEM (n = 3 – 6)), the “Hill (nH)” value is recorded as 0.9 ± 0.1.

For `COC(=O)[C@H]1[C@@H](OC(=O)c2ccccc2)C[C@@H]2CC[C@H]1N2C` [(−)-cocaine], the “inhibition of [125I]-E-IA-DM-PE-PIPZE uptake” value in [2] is 50%.

Compound `CN1CCN(CCc2ccc(Cl)c(Cl)c2)CC1` [BD1063] yielded an IC50 in [1] (setting [17]) of 13.6 ± 0.7 nM. This compound also came in with a Ki in data set [1] (setting [18]) of 9.6 ± 0.5 nM. The “Hill (nH)” value in data set [1] (means ± SEM (n = 3 – 6)) is 1.3 ± 0.1. The “adverse effects or abnormal behaviors” value in data set [3] (2.5 μmol / kg i.v.) is on record as “No adverse effects or abnormal behaviors”. The “radioactivity in the blood after pretreatment” value in data set [3] (60 min, blocker 2.5 μmol / kg i.v.) is listed as 0.76 ± 0.04 %ID / g.

In [1] (setting [17]), `COc1cc2c(cc1OC)CN(CCCCNC(=O)c1cc(Br)cc(OC)c1OC)CC2` [Br-Mach, reference compound] showed an IC50 of 9850 ± 807 nM. The compound further showed a Ki in [1] (setting [18]) of 6390 ± 524 nM. Further, the “Hill (nH)” value in data set [1] (means ± SEM (n = 3 – 6)) is reported as 1.1 ± 0.2. Besides, the “reduction of radioligand uptake across brain regions” value in data set [4] is “minimal but statistically significant”. In addition, in data set [3] (2.5 μmol / kg i.v., 60 min), the “decrease of radioligand uptake in brain” value stood at 14%; the “decrease of radioligand uptake in heart” value amounted to 15%; the “decrease of radioligand uptake in muscle” value is reported as 24%; the “inhibition of radioligand uptake in spleen, kidney, lung or liver” value is “did not inhibit”. Also, in [3] (2.5 μmol / kg i.v.), the “adverse effects or abnormal behaviors” value is given as “No adverse effects or abnormal behaviors”.

Consider `Cc1ccccc1NC(=N)Nc1ccccc1C` [DTG, ditolylguanidine], for which, in data set [1], the IC50 is 209 ± 14 nM and the Ki turned out to be 114 ± 7 nM. For the same compound, the “Hill (nH)” value in [1] (means ± SEM (n = 3 – 6)) amounted to 1.0 ± 0.1.

For the compound `COc1ccc(CCN2CCN(CCCc3ccccc3)CC2)cc1OC` [SA4503, 1-[2-(3,4-dimethoxyphenyl)ethyl]-4-(3-phenylpropyl)piperazine], the Ki in [5] is 50 nM.

Take `COc1ccc(CCN2CCN(CCCc3ccccc3)CC2)cc1` [YZ-067]: the “σ1 receptor affinity relative to SA4503” value in [6] was “improved affinity”.

With `CCCCCCC(C)(C)c1ccc([C@@H]2C[C@H](O)CC[C@H]2CCCO)c(O)c1` [[^3H]-CP55940], in data set [7], the Kd was 1.5 nM.

With `N#Cc1ccc(OCC2CCN(CC=CI)CC2)cc1` [[^123I]-TPCNE, [^123I]-1-(iodopropen-2-yl)-4-[(4-cyanophenoxy)methyl]piperidine], the Ki in data set [6] (read-out: apparent affinity (Ki) for σ1 sites in vitro) was 0.67 nM.

On to `N#Cc1ccc(OCC2CCN(CC=C[123I])CC2)cc1` [[^123I]-TPCNE, [^123I]-1-(iodopropen-2-yl)-4-[(4-cyanophenoxy)methyl]piperidine], for which, in data set [8], the “clearance from human brain” value is “no clearance”.

With `I/C=C/CN1CCN(CCc2ccc3c(c2)CCO3)CC1` [[^125I]-E-IA-BF-PE-PIPZE, [^125I]-(E)-1-(2-(2,3-dihydrobenzofuran-5-yl)ethyl)-4-(iodoallyl)piperazine], the Ki in data set [9] was 0.43 nM. In addition, the Kd in data set [10] (read-out: kinetically determined Kd (koff / kon), from rate constants) was 0.042 nM.

Regarding `[125I]/C=C/CN1CCN(CCc2ccc3c(c2)CCO3)CC1` [[^125I]-E-IA-BF-PE-PIPZE, [^125I]-(E)-1-(2-(2,3-dihydrobenzofuran-5-yl)ethyl)-4-(iodoallyl)piperazine], in data set [10] (0.16 nM radioligand, 37 °C), the kobs came out at 0.016 ± 0.002 min⁻¹ and the “time to steady-state binding” value is reported as ~180 min. The koff in data set [10] (0.16 nM radioligand, 37 °C, haloperidol-initiated dissociation) was 5.5e-05 ± 5e-06 s⁻¹. In data set [11] ((fmol / mg protein) / nM, single experiment), the “Bound / Free Y-intercept” value is given as 1942. Moreover, the “fold higher affinity from rate constants compared to saturation binding” value in [11] (Kd 0.042 nM vs […]) is on record as 5.7 fold. Moreover, the “fold higher σ1 receptor affinity than [125I]-E-IA-DM-PE-PIPZE” value in [11] (measured Kd, mouse brain membranes) came out at 16 fold. Moreover, in data set [11] (mouse brain membranes, 37 °C, 180 min, four trials, listed as [^125I]-E-IA-BF-PIPZE), the Bmax is listed as 472 ± 13 fmol / mg protein. The “fold higher lipophilicity than [125I]-E-IA-DM-PE-PIPZE” value in data set [12] is listed as 2.8 fold. Moreover, in data set [12] (n-octanol / buffer pH 7.4, n = 5), the “Log D7.4” value is 2.69 ± 0.28. For the same compound, in data set [13], the “increase of protein binding with respect to [125I]-E-IA-DM-PE-PIPZE” value came to 50% and the “Protein Binding” value is on record as 71 ± 0.3%. Moreover, the “Protein Binding” value in data set [13] (setting [19]) is on record as 71.2 ± 0.3%. In data set [14] (5 min), the blood level is reported as 0.31 ± 0.03 %ID / g and the “radioactivity in the eye” value is 2.01 ± 0.13 %ID / g. In addition, the brain uptake in data set [14] (5 min, i.v., mean ± SD) was 6.14 ± 0.94 %ID / g. Further, the peak brain uptake in data set [14] (15 min, i.v., mean ± SD) was 6.56 ± 1.23 %ID / g. The compound further registered a brain uptake in [14] (4 h) of 4.48 ± 0.22 %ID / g. In [14] (24 h), this compound displayed a blood level of 0.08 ± 0.01 %ID / g and a brain uptake of 0.76 ± 0.091 %ID / g. Further, the “clearance t½ from lung” value in data set [14] (monoexponential decay, r^2 0.88) was 1.73 h. Besides, the “clearance t½ from heart” value in data set [14] (monoexponential decay, r^2 0.90) turned out to be 1.98 h. In addition, in data set [14] (mouse, in vivo), the “initial whole brain uptake” value is reported as > 6 % injected dose / g; the “uptake in heart relative to brain, higher by” value was determined as 50%; the “uptake in lung compared to brain” value is 5 fold. Also, in data set [15] (60 min), the “extractable radioactivity, liver” value amounted to 80% and the “urinary radioactivity as polar metabolites” value was 99%. The “radioactivity in brain tissue from intact radioligand” value in data set [15] (60 min, 100 μCi i.v.) is “About 99%”. The “Radiometabolites Whole Brain, 60 min” value in data set [15] is reported as 1%. Further, the “Radiometabolites Whole Brain, 60 min” value in data set [15] (setting [19]) was 1%. Moreover, in data set [16], the “Binding Potential (BP)” value is 97. For the same compound, in [3] (setting [20]), the “specific radioligand binding in brain” value was 75%, the “specific radioligand binding in heart” value worked out at 87%, the “specific radioligand binding in lung” value is 87% and the “specific radioligand binding in muscle” value is recorded as 61%. In [3] (60 min, saline-treated control group), the “radioactivity in the blood, controls” value came out at 0.38 ± 0.09 %ID / g. In data set [3] (mouse, in vivo, 0.5 h), the “Non-Specific binding Whole Brain, 30 min” value was determined as 0.89 %ID /g and the “Specific binding Whole Brain, 30 min” value is 4.90 %ID /g. Also, in data set [3] (mouse, in vivo, 1 h), the “Non-Specific binding Whole Brain, 60 min” value was determined as 0.60 %ID /g and the “Specific binding Whole Brain, 60 min” value is given as 5.38 %ID /g. For the same compound, in [3] (mouse, in vivo, 4 h), the “Non-Specific binding Whole Brain, 240 min” value is reported as 0.34 %ID /g and the “Specific binding Whole Brain, 240 min” value is listed as 4.14 %ID /g. Also, in data set [3] (ratio of %ID /g values), the “Specific / Non-Specific Whole Brain, 30 min” value is 5.5; the “Specific / Non-Specific Whole Brain, 60 min” value was determined as 9.0; the “Specific / Non-Specific Whole Brain, 240 min” value is listed as 12. The “Specific / Non-Specific Whole Brain, 240 min” value in data set [3] (ratio of %ID /g values, listed as [^125I]-E-IA-BF-PIPZE) turned out to be 12.2.
